This is an account of results in ChEMBL document CHEMBL1255546, “Discovery of potent and selective histamine H3 receptor inverse agonists based on the 3,4-dihydro-2H-pyrazino[1,2-a]indol-1-one scaffold” (Bioorg Med Chem Lett, 2010).

Data set [1] addresses T1, Histamine H3 receptor (Homo sapiens, UniProt Q9Y5N1). The experiment in a line: Displacement of [3H]-RAMH from human histamine H3 receptor. On the technique in general: Displacement assays read how much labelled ligand stays bound in the presence of the test substance.
Data set [2] concerns the target Histamine H2 receptor (Homo sapiens) (UniProt P25021). In words: Displacement of [3H]-tiotidine from human histamine H2 receptor. Particulars: concentration not given here. Also on record: concentration or dose not given beside the values. The method, boiled down:
(§1)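 Radioligand displacement assays, single determination (n = 1) each: [3H]-mepyramine at H1, [3H]-tiotidine at H2, [3H]-histamine at H4.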

Data set [3] has as its target Histamine H4 receptor (Homo sapiens) (UniProt Q9H3N8). The experiment in a line: Displacement of [3H]-histamine from human histamine H4 receptor. On the set-up: concentration or dose not given beside the values. Particulars: concentration not given here. Put shortly: as §1
Data set [4] concerns the target T1, Histamine H3 receptor. The experiment in a line: Inverse agonist activity at human recombinant histamine H3 receptor assessed as effect on [35S]GTPgammaS binding. It is filed as functional. (Binding of GTPγS marks nucleotide exchange on a G protein.)
The target in data set [5] is Histamine H1 receptor (Homo sapiens) (UniProt P35367). In words: Displacement of [3H]-mepyramine from human histamine H1 receptor. Particulars: concentration not given here. Also on record: concentration or dose not given beside the values. Put shortly:
as §1

The target in a further data set is Cytochrome P450 3A4 (Homo sapiens, UniProt P08684). In words: Inhibition of CYP3A4. It is filed as ADME.
Chain of Cytochrome P450 3A4 (P08684 whole entry): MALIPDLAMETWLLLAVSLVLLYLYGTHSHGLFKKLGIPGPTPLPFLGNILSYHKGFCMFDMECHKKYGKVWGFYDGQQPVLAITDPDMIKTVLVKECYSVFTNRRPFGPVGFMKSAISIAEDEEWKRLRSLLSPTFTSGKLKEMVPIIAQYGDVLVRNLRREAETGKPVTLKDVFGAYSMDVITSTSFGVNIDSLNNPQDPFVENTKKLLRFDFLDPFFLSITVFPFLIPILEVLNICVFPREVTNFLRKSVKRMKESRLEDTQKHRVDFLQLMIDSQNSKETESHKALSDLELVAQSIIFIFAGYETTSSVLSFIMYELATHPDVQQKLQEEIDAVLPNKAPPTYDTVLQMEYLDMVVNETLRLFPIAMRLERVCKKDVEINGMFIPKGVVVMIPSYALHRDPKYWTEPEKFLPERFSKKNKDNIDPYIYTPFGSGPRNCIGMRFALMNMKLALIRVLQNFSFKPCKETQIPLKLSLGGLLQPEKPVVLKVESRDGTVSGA
Data set [6] in a line: Lipophilicity, log D of the compound at pH 7.4. It is filed as physicochemical. Particulars: buffer.
For another data set, the target named is Cytochrome P450 2D6 (Homo sapiens, UniProt P10635). In words: Inhibition of CYP2D6. Format: ADME.
Chain of Cytochrome P450 2D6 (P10635 whole entry): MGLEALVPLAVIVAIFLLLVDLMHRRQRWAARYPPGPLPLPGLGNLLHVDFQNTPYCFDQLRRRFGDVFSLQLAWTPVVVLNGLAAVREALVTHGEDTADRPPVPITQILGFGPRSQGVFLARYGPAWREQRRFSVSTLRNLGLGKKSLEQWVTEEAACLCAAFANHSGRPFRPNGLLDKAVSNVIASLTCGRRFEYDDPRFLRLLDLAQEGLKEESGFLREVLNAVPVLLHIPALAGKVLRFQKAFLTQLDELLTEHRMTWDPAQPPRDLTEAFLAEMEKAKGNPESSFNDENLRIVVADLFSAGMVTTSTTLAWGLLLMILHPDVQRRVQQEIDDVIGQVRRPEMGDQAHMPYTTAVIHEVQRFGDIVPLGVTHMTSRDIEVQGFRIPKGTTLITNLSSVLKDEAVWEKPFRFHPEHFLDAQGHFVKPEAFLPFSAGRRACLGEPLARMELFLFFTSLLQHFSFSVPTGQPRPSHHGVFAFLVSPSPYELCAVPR
The nature of data set [7]: Intrinsic clearance in human liver microsomes. Format: ADME, Microsome. For orientation: Microsomes from liver hold many membrane-bound enzymes, among them those of drug oxidation.
The nature of data set [8]: Aqueous solubility of the compound in 0.05 M phosphate buffer at pH 6.5. It is filed as physicochemical.
In another data set the target is Cytochrome P450 2C9 (Homo sapiens, UniProt P11712). In words: Inhibition of CYP2C9. Format: ADME.
Chain of Cytochrome P450 2C9 (P11712 whole entry): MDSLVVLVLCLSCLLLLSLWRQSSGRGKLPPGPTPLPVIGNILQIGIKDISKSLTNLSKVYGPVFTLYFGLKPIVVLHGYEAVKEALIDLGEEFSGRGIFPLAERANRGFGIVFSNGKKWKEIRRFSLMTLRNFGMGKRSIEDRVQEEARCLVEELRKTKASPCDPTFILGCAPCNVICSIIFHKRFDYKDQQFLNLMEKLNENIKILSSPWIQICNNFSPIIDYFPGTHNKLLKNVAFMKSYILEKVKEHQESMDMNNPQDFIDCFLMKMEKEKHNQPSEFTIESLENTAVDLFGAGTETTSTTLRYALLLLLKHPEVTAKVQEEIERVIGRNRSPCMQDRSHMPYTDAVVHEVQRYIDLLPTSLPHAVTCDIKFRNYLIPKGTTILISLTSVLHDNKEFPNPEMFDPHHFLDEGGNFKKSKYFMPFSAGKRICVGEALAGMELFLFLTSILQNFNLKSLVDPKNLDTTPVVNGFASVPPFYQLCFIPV
Data set [9] is described as follows: Intrinsic clearance in rat liver microsomes. Format: ADME, Microsome.

Values after ≈ are worked out from the molar mass of the structure shown. Some results are limits rather than exact numbers.

Chain of Histamine H4 receptor (Homo sapiens) (Q9H3N8 whole entry): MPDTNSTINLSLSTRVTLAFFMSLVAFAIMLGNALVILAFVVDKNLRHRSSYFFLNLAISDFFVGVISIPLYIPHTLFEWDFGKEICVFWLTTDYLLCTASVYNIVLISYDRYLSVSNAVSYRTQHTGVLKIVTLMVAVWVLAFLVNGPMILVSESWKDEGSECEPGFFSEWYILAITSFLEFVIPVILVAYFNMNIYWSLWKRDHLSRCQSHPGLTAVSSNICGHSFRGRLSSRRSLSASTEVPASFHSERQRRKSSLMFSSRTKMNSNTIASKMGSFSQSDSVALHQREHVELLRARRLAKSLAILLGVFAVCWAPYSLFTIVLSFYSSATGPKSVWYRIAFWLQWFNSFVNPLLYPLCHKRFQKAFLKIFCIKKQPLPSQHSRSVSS
T1 sequence (Q9Y5N1 whole entry): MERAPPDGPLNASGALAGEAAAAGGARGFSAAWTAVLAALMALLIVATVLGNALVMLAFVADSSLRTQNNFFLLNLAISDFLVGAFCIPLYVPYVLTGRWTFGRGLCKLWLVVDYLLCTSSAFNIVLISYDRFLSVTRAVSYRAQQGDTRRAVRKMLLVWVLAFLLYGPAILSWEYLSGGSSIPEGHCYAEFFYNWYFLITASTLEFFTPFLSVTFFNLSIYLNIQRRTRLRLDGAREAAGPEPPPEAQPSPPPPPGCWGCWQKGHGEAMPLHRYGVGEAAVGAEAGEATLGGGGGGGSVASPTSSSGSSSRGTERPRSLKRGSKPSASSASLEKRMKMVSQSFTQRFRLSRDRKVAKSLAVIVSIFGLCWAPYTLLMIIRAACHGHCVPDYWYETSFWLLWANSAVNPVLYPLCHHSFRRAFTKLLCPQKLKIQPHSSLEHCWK
Chain of Histamine H2 receptor (Homo sapiens) (P25021 whole entry): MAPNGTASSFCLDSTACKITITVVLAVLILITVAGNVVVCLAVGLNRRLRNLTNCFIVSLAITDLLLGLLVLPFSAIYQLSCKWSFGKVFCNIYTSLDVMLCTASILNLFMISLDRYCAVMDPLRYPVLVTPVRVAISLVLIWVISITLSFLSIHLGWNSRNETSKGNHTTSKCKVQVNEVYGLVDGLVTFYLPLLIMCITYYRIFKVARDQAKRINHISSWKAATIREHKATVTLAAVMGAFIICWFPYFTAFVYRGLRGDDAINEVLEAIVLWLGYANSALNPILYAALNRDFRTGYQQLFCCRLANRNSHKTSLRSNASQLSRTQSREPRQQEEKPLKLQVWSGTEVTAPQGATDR
Chain of Histamine H1 receptor (Homo sapiens) (P35367 whole entry): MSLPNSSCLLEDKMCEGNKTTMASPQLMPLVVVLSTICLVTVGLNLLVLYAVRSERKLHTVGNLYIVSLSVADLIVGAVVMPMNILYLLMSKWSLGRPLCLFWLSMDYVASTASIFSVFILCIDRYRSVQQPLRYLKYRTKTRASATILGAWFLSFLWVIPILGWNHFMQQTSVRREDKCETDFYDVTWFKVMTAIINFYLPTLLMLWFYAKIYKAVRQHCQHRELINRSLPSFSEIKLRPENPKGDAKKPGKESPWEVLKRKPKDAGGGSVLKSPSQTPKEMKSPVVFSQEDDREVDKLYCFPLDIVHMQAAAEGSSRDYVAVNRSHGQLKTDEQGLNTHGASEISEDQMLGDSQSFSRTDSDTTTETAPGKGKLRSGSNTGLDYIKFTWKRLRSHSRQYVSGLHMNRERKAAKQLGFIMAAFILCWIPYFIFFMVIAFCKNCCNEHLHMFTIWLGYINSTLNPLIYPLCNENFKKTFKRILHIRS

Molecule `CC(C)N1CCC(Oc2ccc3c(c2)cc2n3CCN(C(C)C)C2=O)CC1` registered a Ki on Histamine H3 receptor [1] of 27 nM. Also, the inhibition in [2] was -2%; in data set [3] it was -6%; in data set [5], -6%. Also, at Histamine H3 receptor [4], the EC50 was found to be 25 nM.

On to `CC(C)N1CCC(Oc2ccc3c(c2)cc2n3CCN(Cc3ccccc3F)C2=O)CC1`, for which the affinity at Histamine H3 receptor [1], expressed as Ki, was 6 nM. Besides, the inhibition came to 6% in [2], 1% in data set [3] and 16% in [5]. In addition, the EC50 on Histamine H3 receptor [4] was found to be 28 nM.

In the case of `O=C1NCCn2c1cc1cc(OCCCN3CCCCC3)ccc12`, the affinity on Histamine H3 receptor [1], expressed as Ki, was 18 nM. Further, the inhibition turned out to be 45% in data set [2], 8% in [3] and 33% in [5]. Also, the EC50 at Histamine H3 receptor [4] amounted to 74 nM.

Take `CC(C)N1CCC(Oc2ccc3c(c2)cc2n3CCN(Cc3ccccn3)C2=O)CC1`: the affinity on Histamine H3 receptor [1] corresponds to a Ki of 6 nM. The figures for the inhibition in [2], in [3] and in data set [5] were 4%, -3% and 6%, respectively. Also, the EC50 at Histamine H3 receptor [4] amounted to 14 nM.

In the case of `CC(C)N1CCC(Oc2ccc3c(c2)cc2n3CCN(Cc3cccc(F)c3)C2=O)CC1`, the affinity at Histamine H3 receptor [1] corresponds to a Ki of 14 nM. For the same molecule, the inhibition was determined as 21% in data set [2], 4% in [3] and 24% in data set [5]. Also, the EC50 on Histamine H3 receptor [4] amounted to 23 nM.

`CC(C)N1CCC(Oc2ccc3c(c2)cc2n3C[C@H](C)NC2=O)CC1` came in with a Ki on Histamine H3 receptor [1] of 6 nM. The IC50 at Cytochrome P450 3A4, on Cytochrome P450 2D6 and at Cytochrome P450 2C9 was > 50000 nM throughout. In data set [6], this molecule returned a logD of 0.23. In addition, the inhibition in data set [2] is 26%; in data set [3], 15%; in data set [5], -2%. Also, in data set [7], the microsomal CLint is 3 µL/min/mg. Further, the solubility in [8] was > 455 µg/mL. For the same molecule, on Histamine H3 receptor [4], the EC50 was 14 nM.

In data set [9], `CC(C)N1CCC(Oc2ccc3c(c2)cc2n3CCCNC2=O)CC1` came in with a microsomal CLint of 28 µL/min/mg. At Histamine H3 receptor [1], the Ki was 17 nM. In addition, the IC50 against Cytochrome P450 3A4, at Cytochrome P450 2D6 and on Cytochrome P450 2C9 was > 50000 nM in each case. For the same molecule, the logD in [6] turned out to be 0.07. Also, the values for the inhibition in [2], in [3] and in data set [5] were 9%, -3% and 3%, respectively. In addition, the solubility in [8] is > 455 µg/mL. In addition, at Histamine H3 receptor [4], the EC50 turned out to be 26 nM.

With `CC(C)N1CCC(Oc2ccc3c(c2)cc2n3CCNC2=O)CC1`, the microsomal CLint in [9] is 70 µL/min/mg; in data set [7] it was 1 µL/min/mg. Moreover, at Histamine H3 receptor [1], the Ki is 25 nM. Moreover, the IC50 against Cytochrome P450 3A4 is > 50000 nM; against Cytochrome P450 2D6, 4000 nM; against Cytochrome P450 2C9 it was > 50000 nM. Further, the logD in data set [6] is -0.05. The solubility in [8] was > 436 µg/mL. The inhibition in data set [3] is 6%; in data set [5] it was 1%. Moreover, the EC50 on Histamine H3 receptor [4] was 38 nM.

For the molecule `CC(C)N1CCC(Oc2ccc3c(c2)cc2n3CCCN(CC3CC3)C2=O)CC1`, the inhibition in [2] was 15%; in [3] it was -7%; in data set [5], 5%. Further, the EC50 at Histamine H3 receptor [4] amounted to 36 nM.

Regarding `CC(C)N1CCC(Oc2cc3cc4n(c3cc2Br)[C@@H](C)CNC4=O)CC1`, the microsomal CLint in [9] came to 12 µL/min/mg; in data set [7] it was 1 µL/min/mg. Moreover, at Histamine H3 receptor [1], the Ki turned out to be 4 nM. The IC50 at Cytochrome P450 3A4, against Cytochrome P450 2D6 and against Cytochrome P450 2C9 was > 50000 nM each time. In data set [6], this molecule registered a logD of 1.13. Also, the inhibition is 18% in [2] and -10% in data set [3]. For the same molecule, in data set [8], the solubility is > 526 µg/mL. Besides, on Histamine H3 receptor [4], the 50% effective concentration (EC50) worked out at 4 nM.

For the molecule `CC(C)N1CCC(Oc2ccc3c(c2)cc2n3CCN(CC3CC3)C2=O)CC1`, the microsomal CLint in data set [9] came to 9 µL/min/mg; in data set [7], 14 µL/min/mg. In addition, affinity on Histamine H3 receptor [1] was put at a Ki of 9 nM. For the same molecule, the IC50 against Cytochrome P450 3A4, at Cytochrome P450 2D6 and against Cytochrome P450 2C9 was > 50000 nM in each case. For the same molecule, the pH-dependent lipophilicity (logD) in data set [6] stood at 1.09. The inhibition was determined as 6% in data set [2] and 7% in data set [3]. The solubility in [8] is > 508 µg/mL. For the same molecule, on Histamine H3 receptor [4], the EC50 turned out to be 28 nM.

On to `CC(C)N1CCC(Oc2ccc3c(c2)cc2n3[C@H](C)CNC2=O)CC1`, for which the microsomal CLint in data set [9] was 29 µL/min/mg. On Histamine H3 receptor [1], the Ki came out at 26 nM. Moreover, the IC50 against Cytochrome P450 3A4 was > 50000 nM; against Cytochrome P450 2D6, 22000 nM; against Cytochrome P450 2C9, > 50000 nM. In data set [6], this molecule yielded a logD of 0.23. Further, the inhibition was 10% in [2], 9% in data set [3] and -4% in data set [5]. The solubility in data set [8] was > 455 µg/mL. In addition, the EC50 on Histamine H3 receptor [4] stood at 29 nM.

`CC(C)N1CCC(Oc2ccc3c(c2)cc2n3[C@@H](C)CNC2=O)CC1` yielded a Ki at Histamine H3 receptor [1] of 42 nM. Moreover, the values for the IC50 against Cytochrome P450 3A4, on Cytochrome P450 2D6 and against Cytochrome P450 2C9 were 26000 nM, > 50000 nM and > 50000 nM, respectively. Moreover, the logD in data set [6] worked out at 0.28. Also, the inhibition in [2] amounted to 9%; in data set [3] it was 10%; in data set [5] it was 11%. Moreover, the microsomal CLint in data set [7] worked out at 4 µL/min/mg. Further, in data set [8], the concentration in solution (solubility) came to 345 µg/mL (≈ 1010 µM). At Histamine H3 receptor [4], the EC50 came to 94 nM.

As to `CC(C)N1CCC(Oc2ccc3c(c2)cc2n3CCN(CC(F)(F)F)C2=O)CC1`, the Ki on Histamine H3 receptor [1] came out at 34 nM. The inhibition in data set [2] was -6%; in data set [3] it was -4%; in data set [5], -1%. For the same molecule, the EC50 on Histamine H3 receptor [4] worked out at 40 nM.

`C[C@H]1CC[C@H](C)N1CCCOc1ccc2c(c1)cc1n2CCNC1=O` yielded a Ki on Histamine H3 receptor [1] of 11 nM. Further, the inhibition in [2] is 17%; in [3], 6%; in data set [5], 16%. The EC50 on Histamine H3 receptor [4] was found to be 24 nM.

Consider `COCCN1CCn2c(cc3cc(OC4CCN(C(C)C)CC4)ccc32)C1=O`, for which, on Histamine H3 receptor [1], the Ki came to 19 nM. Besides, the figures for the inhibition in [2] and in data set [3] were 6% and 0%, respectively. In addition, the EC50 at Histamine H3 receptor [4] was 51 nM.

With `C[C@@H]1CCCN1CCCOc1ccc2c(c1)cc1n2CCNC1=O`, in [9], the microsomal CLint was 37 µL/min/mg. For the same molecule, at Histamine H3 receptor [1], the Ki came to 7 nM. The IC50 on Cytochrome P450 3A4, against Cytochrome P450 2D6 and against Cytochrome P450 2C9 was > 50000 nM each time. In [6], the logD came out at 0.13. The inhibition in data set [2] is 4%; in data set [3], -4%; in data set [5], 13%. In addition, the solubility in [8] was > 436 µg/mL. The EC50 at Histamine H3 receptor [4] worked out at 4 nM.

`CC(C)N1CCC(Oc2ccc3c(c2)cc2n3CCN(Cc3cccnc3)C2=O)CC1`: affinity at Histamine H3 receptor [1] was put at a Ki of 5 nM. Further, the inhibition in [2], in data set [3] and in data set [5] was 3% throughout. For the same molecule, the EC50 at Histamine H3 receptor [4] came out at 13 nM.

The molecule `O=C1NCCn2c1cc1cc(OC3CCN(CC4CC4)CC3)ccc12` gave a Ki at Histamine H3 receptor [1] of 129 nM. Moreover, the values for the inhibition in [2], in data set [3] and in [5] were 9%, 3% and -4%, respectively.

The molecule `C[C@H]1CCCN1CCCOc1ccc2c(c1)cc1n2CCNC1=O` came in with a Ki on Histamine H3 receptor [1] of 21 nM. The inhibition in data set [2] is 10%; in data set [3], 4%; in data set [5], 11%. The EC50 on Histamine H3 receptor [4] is 140 nM.

The Ki is a dissociation constant, usually derived from enzyme kinetics or from competition with a known ligand. As usually defined, the inhibition is the relative decrease from the control value, in per cent. As usually defined, the EC50 is the concentration that produces a half-maximal response. As a reminder, the IC50 is the concentration that gives 50% inhibition. By logD is commonly meant the decadic logarithm of the distribution of all forms, ionised or not, between an organic phase and buffer at a given pH. As usually defined, the microsomal CLint is the rate of metabolic loss divided by the concentration. For orientation: solubility means the dissolved amount per volume that the medium holds.
